Key:
[1] = Drug level in cynomolgus monkey liver microsomes treated with [14C]-rivoglitazone at 20 uM after 2 to 4 hrs by radio-HPLC/LC-MS/MS analysis in presence of UDPGA, UDPGA/SAM and NADPH-generating system; type: ADME, Macaca fascicularis
[2] = test system: Hepatocyte (Macaca fascicularis); assay: Drug level in monkey hepatocytes treated with [14C]-rivoglitazone at 30 uM after 3 hrs by radio-HPLC/LC-MS/MS analysis in presence of UDPGA, UDPGA/SAM and NADPH-generating system; conditions: cynomolgus monkey
[3] = molecular target: T1, UDP-glucuronosyltransferase 1A9 (Homo sapiens, UniProt O60656); assay: Activity of human UGT1A9 expressed in microsomes isolated from baculovirus infected insect cell assessed as enzyme-mediated (2S,3S,4S,5R,6R)-3,4,5-trihydroxy-6-(5-(4-((6-methoxy-1-methyl-1H-benzo[d]imidazol-2-yl)methoxy)benzyl)-2,4-dioxothiazolidin-3-yl)tetrahydro-2H-pyran-2-carboxylic acid formation at 20 uM after 4 hrs by radio-HPLC/LC-MS/MS analysis in presence of UDPGA; type: ADME
T1 sequence (O60656 whole entry): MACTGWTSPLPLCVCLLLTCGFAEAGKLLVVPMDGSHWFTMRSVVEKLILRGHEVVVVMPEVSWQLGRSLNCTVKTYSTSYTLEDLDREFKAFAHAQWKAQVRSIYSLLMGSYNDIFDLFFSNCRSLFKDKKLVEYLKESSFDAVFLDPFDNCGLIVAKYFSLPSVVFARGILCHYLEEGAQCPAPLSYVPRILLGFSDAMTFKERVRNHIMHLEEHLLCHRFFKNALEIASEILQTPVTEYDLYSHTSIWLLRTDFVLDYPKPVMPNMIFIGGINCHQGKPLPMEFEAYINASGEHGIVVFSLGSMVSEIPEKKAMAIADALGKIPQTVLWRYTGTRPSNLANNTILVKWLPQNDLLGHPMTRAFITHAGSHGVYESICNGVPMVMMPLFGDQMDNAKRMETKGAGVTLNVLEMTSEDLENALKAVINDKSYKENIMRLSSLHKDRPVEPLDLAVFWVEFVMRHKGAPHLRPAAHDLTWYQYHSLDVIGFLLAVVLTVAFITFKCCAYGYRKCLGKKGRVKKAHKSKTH

[4] = molecular target: T2, UDP-glucuronosyltransferase 1A1 (Homo sapiens, UniProt P22309); assay: Activity of human UGT1A1 expressed in microsomes isolated from baculovirus infected insect cell assessed as enzyme-mediated 2-mercapto-3-(4-((6-methoxy-1-methyl-1H-benzo[d]imidazol-2-yl)methoxy)phenyl)propanoic acid formation at 20 uM after 4 hrs by radio-HPLC/LC-MS/MS analysis in presence of UDPGA; type: ADME
T2 sequence (P22309 whole entry): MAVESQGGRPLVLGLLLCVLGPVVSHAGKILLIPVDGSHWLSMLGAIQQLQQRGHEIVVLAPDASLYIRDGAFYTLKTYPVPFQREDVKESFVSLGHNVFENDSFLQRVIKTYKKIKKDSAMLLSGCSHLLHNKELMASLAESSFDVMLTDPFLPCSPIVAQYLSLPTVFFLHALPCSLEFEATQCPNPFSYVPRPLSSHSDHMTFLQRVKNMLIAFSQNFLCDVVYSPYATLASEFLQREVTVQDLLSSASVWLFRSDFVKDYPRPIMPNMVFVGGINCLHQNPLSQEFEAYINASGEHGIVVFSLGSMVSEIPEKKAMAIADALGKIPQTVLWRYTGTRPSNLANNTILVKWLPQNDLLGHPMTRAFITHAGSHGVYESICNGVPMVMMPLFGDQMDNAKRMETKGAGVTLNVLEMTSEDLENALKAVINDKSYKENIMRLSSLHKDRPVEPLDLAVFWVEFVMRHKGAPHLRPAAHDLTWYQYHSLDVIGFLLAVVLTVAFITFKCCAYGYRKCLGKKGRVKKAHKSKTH
How it was run: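 Alamethicin (50 μg/mg protein, 15 min on ice) pretreated expressed human UGT microsomes (1 mg/ml protein) from baculovirus-infected insect cells. Incubation with [¹⁴C]rivoglitazone (20 μM) in 100 mM Tris-HCl (pH 7.5) with 10 mM MgCl₂, started by 5 mM UDPGA, 4 h at 37°C with shaking. UGT insect-cell control supersomes were run alongside. Acetonitrile stop, concentrated supernatant analysed by radio-HPLC, LC-MS and LC-MS/MS.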

Cytochrome P450 1A2 = molecular target: T3, Cytochrome P450 1A2 (Homo sapiens, UniProt P05177); assay: Activity of human CYP1A2 expressed in microsomes isolated from baculovirus infected insect cell assessed as enzyme-mediated (2S,3S,4S,5R,6R)-6-((1-carboxy-2-(4-((6-methoxy-1-methyl-1H-benzo[d]imidazol-2-yl)methoxy)phenyl)ethylthio)carbonylamino)-3,4,5-trihydroxytetrahydro-2H-pyran-2-carboxylic acid formation at 20 uM after 2 hrs by radio-HPLC/LC-MS/MS analysis in presence of NADPH-generating system/SAM; type: ADME
T3 sequence (P05177 whole entry): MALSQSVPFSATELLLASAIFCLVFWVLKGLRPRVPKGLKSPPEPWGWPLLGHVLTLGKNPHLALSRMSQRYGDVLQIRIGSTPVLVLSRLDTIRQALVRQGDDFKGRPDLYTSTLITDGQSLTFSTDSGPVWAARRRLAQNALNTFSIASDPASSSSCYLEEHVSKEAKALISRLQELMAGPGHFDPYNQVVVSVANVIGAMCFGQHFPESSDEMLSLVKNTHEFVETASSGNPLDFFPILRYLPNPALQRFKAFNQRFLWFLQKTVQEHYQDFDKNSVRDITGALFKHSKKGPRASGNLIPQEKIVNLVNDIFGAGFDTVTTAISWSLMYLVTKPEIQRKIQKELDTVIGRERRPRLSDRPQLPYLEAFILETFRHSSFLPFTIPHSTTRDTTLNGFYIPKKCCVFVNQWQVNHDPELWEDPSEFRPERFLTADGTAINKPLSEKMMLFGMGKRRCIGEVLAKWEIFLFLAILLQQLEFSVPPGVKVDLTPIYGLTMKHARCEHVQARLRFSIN

[5] = molecular target: T4, UDP-glucuronosyltransferase 1A3 (Homo sapiens, UniProt P35503); assay: Activity of human UGT1A3 expressed in microsomes isolated from baculovirus infected insect cell assessed as enzyme-mediated 5-(4-((6-hydroxy-1-methyl-1H-benzo[d]imidazol-2-yl)methoxy)benzyl)thiazolidine-2,4-dione formation at 20 uM after 4 hrs by radio-HPLC/LC-MS/MS analysis in presence of NADPH-generating system/SAM; type: ADME
T4 sequence (P35503 whole entry): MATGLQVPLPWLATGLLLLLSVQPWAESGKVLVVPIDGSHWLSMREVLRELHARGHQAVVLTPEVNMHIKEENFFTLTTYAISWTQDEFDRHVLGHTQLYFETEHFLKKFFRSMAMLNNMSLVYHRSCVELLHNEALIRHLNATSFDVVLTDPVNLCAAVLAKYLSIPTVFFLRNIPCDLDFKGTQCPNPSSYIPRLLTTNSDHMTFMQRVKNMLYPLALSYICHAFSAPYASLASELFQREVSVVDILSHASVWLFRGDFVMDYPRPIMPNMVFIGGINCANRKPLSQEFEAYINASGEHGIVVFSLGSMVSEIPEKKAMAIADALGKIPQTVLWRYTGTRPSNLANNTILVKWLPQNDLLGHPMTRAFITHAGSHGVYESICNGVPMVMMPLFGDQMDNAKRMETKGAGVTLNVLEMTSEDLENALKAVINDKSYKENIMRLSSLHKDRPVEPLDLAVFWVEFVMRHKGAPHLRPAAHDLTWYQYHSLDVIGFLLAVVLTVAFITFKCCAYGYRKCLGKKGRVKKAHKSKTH

Drug metabolism [1] | Drug metabolism [2] | Drug metabolism [3] | Drug metabolism [4] | Drug metabolism (Cytochrome P450 1A2) | Drug metabolism [5] | Structure (SMILES)
metabolite_detected | metabolite_not_detected |  |  |  |  | COc1ccc2nc(COc3ccc(CC(S)C(=O)O)cc3)n(C)c2c1 (stereo unspecified)
 |  | metabolite_not_detected | metabolite_not_detected | metabolite_not_detected | metabolite_not_detected | COc1ccc2nc(COc3ccc(C[14CH]4SC(=O)NC4=O)cc3)n(C)c2c1.Cl (racemic)
